Source: ChEMBL document CHEMBL4513216, “Probing the Open Global Health Chemical Diversity Library for Multistage-Active Starting Points for Next-Generation Antimalarials” (ACS Infect Dis, 2020)

Experiment: Toxicity liver stage against HepG2, at 10uM
Format: cell-based
Parameters: test concentration 10 uM, cell line HepG2-A16-CD81EGFP
Conditions: human, HepG2-A16-CD81EGFP cells; read-out: INHIBITION
Method in brief: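 Uninfected HepG2-A16-CD81EGFP cells, 3 × 10^3 per well, 1536-well, plated on prespotted compound at 10 μM final, parasite-free screening media added to match infected plates; puromycin 10 μM positive, DMSO 0.5% negative; run in parallel with 48 h PbLuc assay at 37 °C, 5% CO2; viability by CellTiter-Glo luminescence, normalized to controls.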

Compound	cytotoxicity at 10 µM
O=S(=O)(c1cnccc1N1CCN(CCO)CC1)N1CCCCC1	15.7%
CCS(=O)(=O)N1CCc2ccc(NC(=O)NC3CCCCC3)cc21	-4.56%
CNc1oc(-c2ccc(OC)c(S(=O)(=O)N(C)C)c2)nc1C#N	1.71%
COCCn1cnc2ccc(NC(=O)C3CC3)cc2c1=O	-7.89%
CN1C(=O)c2cccc(NC(=O)c3ccc4c(c3)OCCO4)c2C1=O	4.02%
Cc1cnc2c(c1NCc1ccccn1)c(=O)n(C)c(=O)n2C	-4.32%
COC1(CNC(=O)NCCc2ccccc2)CCSC1 (centres undefined)	-12.6%
Cc1nc(-c2noc3ccc(C(=O)NCCN(C)C)cc23)co1	2.25%
Cn1ncc2c1NC(=O)CC2c1cc(Cl)ccc1F (centres undefined)	78.6%
Cc1nc(N(C)C)nc2c1COCC21CCN(C(=O)NC(C)C)C1 (centres undefined)	-13%
O=C(O)c1ccc(COc2cccc(Cl)c2)s1	8.96%
Cc1nn(C)c2cnn(CC(=O)NCc3cccs3)c12	6.28%
CCN1CCCC(O)(CN(C)Cc2ccccc2F)C1 (centres undefined)	-6.43%
COc1ccc2oc(-c3cn(C)nc3C)c(O)c(=O)c2c1	9.96%
Cc1nc(NCCc2ccc(Cl)cc2)cc(C(=O)N2CCCCC2)n1	-23%
Cc1nc(CN2CCCC2c2[nH]ncc2C(=O)N(C)C)cs1 (centres undefined)	-0.722%
CCN1CCCc2cc(CN3CCc4c(nc(C)[nH]c4=O)C3)ccc21	-1.02%
CN(C)c1nccc(C2CN(c3ccccc3)CCO2)n1 (centres undefined)	-2.4%
Cc1nc(CN2CCOCC2c2[nH]ncc2C)cs1 (centres undefined)	2.15%
Cc1nc(N(C)C)cc(C2(C)CCCNC2)n1 (centres undefined)	2.05%
COc1ccccc1NC(=O)NCc1nnc(SC)n1C	-0.145%
CCn1cc(S(=O)(=O)NCC(c2ccccc2)N2CCOCC2)c(C)n1 (centres undefined)	2.76%
COc1ccccc1CN1CCC(Cc2cnc(CN(C)C)cn2)CC1	-6.45%

Compound	cytotoxicity at 10 µM
CNC(=O)c1ccc(-c2ccc(CNS(=O)(=O)N(C)C)cc2)nc1C	-2.05%
O=C(O)C1CN(c2cncc(Cc3ccccc3F)n2)C1	5.7%
O=C(O)C1(Cc2cc(-c3ccc(F)cc3)no2)CCOCC1	-20.8%
CC(=O)N1CCN([C@@H]2CCC[C@@H](NC(=O)c3cccnc3)[C@H]2O)CC1	-0.00173%
CC(=O)N1CCC(Cc2cccc(-c3c(C)noc3C)n2)C1 (centres undefined)	0.664%
CC(=O)N1CCC(c2n[nH]c3nccnc23)CC1	-8.69%
CCc1nc(CN2CCCN(Cc3noc(C4CC4)n3)CC2)cs1	-7.35%
O=C(Cc1cccnc1)NC1COc2ccccc2C1=O (centres undefined)	-3.77%
CN(C)CCN(Cc1ccc(C#N)cc1)C(=O)c1ccn(C)c(=O)c1	16.8%
C=C(C)CNc1nc(CS(=O)(=O)c2ccccc2)cs1	-8.37%
COCCN(Cc1coc(-c2cccc(Cl)c2)n1)C1CC1	3.92%
CN(CCOCC(F)(F)F)CC1CCN(CCO)CC1	5.68%
CCN1CC(COC(=O)c2cc(Br)ccc2F)CC1=O (centres undefined)	5.09%
CSCC(C)(O)CNC(=O)Nc1ccc(C)cc1Br (centres undefined)	-9.83%
O=C(C1CCS(=O)(=O)C1)N1CCC(=Cc2cccc(F)c2)CC1 (centres undefined)	10.6%
COc1ncc(NCc2ccc(C#N)cc2)cc1C(N)=O	0.217%
CCC(=O)N1CCN(c2ccc(C(=O)OC)cc2)CC1C (centres undefined)	-13.5%
Nc1cc2c(nn1)CCN(C(=O)Cc1ccc3c(c1)CCCC3)C2	0.696%
Cn1c(NCC(=O)N2CCCC2)c(C#N)c(=O)n(C)c1=O	15.4%
Clc1ccc(C2(NCc3noc(C4CC4)n3)CCC2)cc1	5.04%
Cc1nn(C)c(N(C)C)c1CNCc1ccnn1C	-3.35%
Cc1ccc(F)c(S(=O)(=O)Nc2cn(C)cc(Br)c2=O)c1	-7.73%
Nc1ncc(C(=O)N2CCN(c3nccs3)CC2)cc1Cl	-3.78%

Compound	cytotoxicity at 10 µM
CNC(=O)COC(=O)c1ccoc1CN1c2ccccc2CC1C (centres undefined)	0.165%
Cc1cnn(CC2CCCCN2C(=O)Cc2c(C)noc2C)c1 (centres undefined)	-0.807%
OCC1CCCN1c1cc(NCCNc2cccnn2)ncn1 (centres undefined)	18.5%
COc1ccc(F)c(NCc2cnn(C3CCS(=O)(=O)C3)c2)c1 (centres undefined)	2.65%
CC1(C(=O)Nc2ccc(F)c(-n3cccc3)c2)CCOCC1	-0.0972%
Cc1ccc(C(NC(=O)Cn2cc(C3CC3)nn2)C2CC2)cc1 (centres undefined)	-5.36%
CC(C)(C)Cc1nnc(NCc2cccc(C#N)c2)o1	-16.1%
Cc1cccc(-n2cnc(Cl)c2C(=O)O)c1	-1.26%
O=C(NCc1ccco1)N1CCOC(c2ccccc2Cl)C1 (centres undefined)	-1.91%
CCOC(=O)CN(C)Cc1cnc(C)s1	20.2%
COc1ccc(CNC2CCN(c3ccccc3)C2)cc1O (centres undefined)	8.63%
COc1ccc(C(=O)NCCC(N)=O)c(I)c1	9.34%
COc1ccccc1CC(=O)NC1CCCc2cn[nH]c21 (centres undefined)	17.1%
CCN(Cc1csc(CS(C)(=O)=O)n1)c1cccc(F)c1	7.25%
Cn1cccc1C(=O)NC1(C(=O)NCC2CC2)CCCC1	-3.29%
COCC1CN(C(=O)Nc2cc(Cl)ccc2F)CCO1 (centres undefined)	10.7%
COc1ccccc1CC(=O)NC(CC(=O)O)c1ccc(C)cc1 (centres undefined)	11.2%
N#CCCCS(=O)(=O)N1CCCC1CC(=O)c1cccs1 (centres undefined)	-5.07%
CCS(=O)(=O)CCNC(=O)c1ccc(-c2ccc(C)cc2)cc1F	-14.2%
Cc1nc(CN(Cc2ccncc2)C2CCN(C)CC2)cs1	-2.56%
CC(C)[C@H]1COC(=O)N1Cc1nccn1C(C)C	6.35%
OCc1csc(N2C[C@@H](CN3CCCCCC3)[C@@H](CO)C2)n1	2.65%
Cc1cc(N[C@H](CO)c2ccccc2)n2nc(C)cc2n1	-1.58%

Compound	cytotoxicity at 10 µM
Cc1ccccc1Oc1ncccc1CNS(=O)(=O)N(C)C	-4.09%
CC(=O)N1CCc2[nH]cnc2C12CCN(C(=O)Cc1ccccn1)CC2	1.76%
CCS(=O)(=O)c1ncc(CN(C)Cc2ccc(C)o2)n1CCOC	-4.66%
CCC(NC(=O)c1cc(NC(C)=O)ccc1Cl)c1cc(C)ccn1 (centres undefined)	-16.5%
Cc1ccnc(CNC(=O)C2CC(=O)N(CCN(C)C)C2)c1 (centres undefined)	-5.79%
CC(C)n1cc(C(=O)NCCc2cn3ccsc3n2)cn1	8.67%
OCC1(CC2CC2)CCCN(Cc2ccc(C(F)(F)F)nc2)C1 (centres undefined)	-5.96%
Cc1n[nH]c(C)c1CCCN(C)c1cc(N(C)C)ncn1	-3.37%
CC(C)c1cc(C(=O)N(Cc2ccncc2)CC2CCCO2)no1 (centres undefined)	15.6%
CCc1cnc(C)nc1N(C)CCCc1cnn(C)c1	-10%
CC1(C)CNC(=O)c2nc(CCN3CCC(C(N)=O)CC3)[nH]c2C1	-1.35%
Cc1ccc(CCN2C(=O)CC[C@H]3CN(Cc4cnn(C)c4)CC[C@H]32)o1	-2.19%
CC(C)n1cnnc1CN(C)C(=O)C1CCCN(C2CCN(C)CC2)C1 (centres undefined)	-1.26%
COCC(NC(=O)c1cc(NC(C)=O)ccc1Cl)c1ccccn1 (centres undefined)	-12.1%
Cn1c(CN2CCOCC2)nnc1C1CCCN(C(=O)CCC2CC2)C1 (centres undefined)	6.72%
Cc1cc(C(=O)N2CCC(c3nccn3Cc3ccccn3)CC2)no1	-1.85%
CCSCC(C)NCc1ccccc1-n1ccnc1 (centres undefined)	11.7%
Cc1ccc(Cn2cc(C)c(N)n2)cc1	-0.751%
COc1cccc(CNc2cnn(CC(F)F)c2)c1	-7.16%
NC(=O)C(NCc1nn(-c2ccccc2)c2c1CCC2)c1ccccc1 (centres undefined)	-5.86%
CCc1ccc(C(=O)N2CCCN(Cc3nccn3CC)CC2)s1	-8.72%
Cc1ccccc1-c1noc(CN2CCc3cncnc3C2)n1	-11.5%
Cc1cc(C)n(CC2CCCN2C(=O)CCCNc2ncccn2)n1 (centres undefined)	-19%

Compound	cytotoxicity at 10 µM
COc1ccc2c(c1)CN(Cc1nc3ccsc3c(=O)[nH]1)CC2	-4.64%
CCN1CCN(c2ccc(CNC(=O)c3c(C)noc3C)cn2)CC1	0.265%
Cc1ccn2cc(C(=O)N3CCCC3c3c(C)nn(C)c3C)nc2c1 (centres undefined)	3.2%
COc1cc(C(=O)N2CCCC(CNS(C)(=O)=O)C2)cc(OC)c1C (centres undefined)	-7.69%
O=C(CSc1ccc(F)c(F)c1)NS(=O)(=O)c1ccc2c(c1)OCCO2	-4.28%
CN(C)Cc1cc(C2CCN(C(=O)C3CC34CCC4)CC2)nn1C (centres undefined)	-15%
CC(=O)N1CCCCCC1C1CCN(Cc2nc(C(C)C)no2)CC1 (centres undefined)	6.27%
COc1ccc(CC(=O)N2CCN(C)c3ncccc3C2)cc1	-5.79%
c1cncc(OCC2CN(Cc3nccs3)Cc3nccn3C2)c1 (centres undefined)	6.9%
CN(C)Cc1cc(C2CCCCN2S(=O)(=O)Cc2ccccc2)nn1C (centres undefined)	0.57%
O=C(Cc1cccnc1)N1CCC2(CC1)CCN(C1CCOCC1)CC2	-8.25%
COc1ncc(C2(O)CCN(Cc3cccs3)CC2)c(OC)n1	1.9%
O=C(c1cnoc1)N1CCC[C@]2(C[C@@H](OCc3ccccn3)CO2)C1	-9.47%
Cc1sc(Br)cc1S(=O)(=O)NCCCN	0.973%
Cc1cccc(CC(=O)N2CCCCC2CN)c1 (centres undefined)	5.68%
O=C(Nc1cnccn1)[C@H]1CC[C@@H]2[C@@H](CCN2Cc2ccoc2)O1	8.86%
O=C(c1c[nH]cn1)N1CCOCC2(C1)CN(c1ccccc1)C(=O)CO2 (centres undefined)	-7.27%
CN(C)C(=O)CN1CCC2(C1)CN(CC1CCOC1)C2 (centres undefined)	8.43%
CN(Cc1cn2c(n1)CN(CC1CC1)CC2)Cc1ccco1	1.39%
CN1CC(=O)N(c2ccccc2)CC12CCN(Cc1cccnc1)C2 (centres undefined)	-2.09%
Cc1ccc(N2CCN(Cc3ccccc3)C3(CCNCC3)C2=O)cn1	12.1%
O=C(CCn1cccn1)N1C[C@H]2CC[C@@H](C1)N(Cc1ccccn1)C2=O	-13.6%
